This is a sample that favours compounds with a hit; in the whole collection about 2.5% have one here.
MEKK2wt PB1 HTS: modulators of MEK5 binding to wildtype MEKK2, primary screen, biochemical, multiplex bead flow cytometry, Alexa488-MEK5; Mitogen-activated protein kinase kinase kinase 2 (Homo sapiens), Q9Y2U5; Alexa488-MEK5 binding to MEKK2 WT; actives lie on both sides; binding response (% of control), % at 10 µM; hit rate 1.1% among 290,000; in the data active = binding response below about 67% or above about 130%
MEKK2mut PB1 HTS: MEK5 binding signal on mutant MEKK2 PB1, primary screen, biochemical, multiplex bead flow cytometry, Alexa488-MEK5 | percent response, % at 10 µM | Alexa488-MEK5 binding to MEKK2 mutant | hit rate 0.35% among 290,000; in the data active = percent response above about 24%, passing the limit was not always enough
T cell modulator: modulators of CD8 T cell-vesicle binding, primary screen, mouse 2C CD8+ T cells, flow cytometry; 2C CD8+ T cell-vesicle binding; active compounds read low; response (vesicle binding), % at 7 µM; hit rate 0.068% among 330,000;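 active = response, share of CD8 T cells binding vesicles, and their 90th percentile fluorescence all below set limits, cut at about 80% in these data, passing the limit was not always enough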;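 note: values below 100% mean blocked vesicle binding to the CD8+ T cells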
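Test system: purified 2C TCR transgenic mouse naive CD8+ T cells. Probe or stimulus: QL9-peptide-loaded Drosophila micro-vesicles bearing Ld, ICAM-1 and B7-1. Incubation: binding step 1.5 h, 37 °C, antibody labelling 20 min, ice. Measured by: flow cytometry of vesicle-bound cells.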
UCH37 inh: inhibitors of human UCH37 deubiquitinase, primary screen, biochemical, Ub-AMC cleavage, fluorescence | Ubiquitin carboxyl-terminal hydrolase isozyme L5 (Homo sapiens), Q9Y5K5 | purified proteasome/UCH37 | inhibition, % (no concentration beside the values) | hit rate 0.33% among 330,000;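 active = mean inhibition over replicate wells above about 20%, limit read from the data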
Target sequence (Q9Y5K5 whole entry, looked up): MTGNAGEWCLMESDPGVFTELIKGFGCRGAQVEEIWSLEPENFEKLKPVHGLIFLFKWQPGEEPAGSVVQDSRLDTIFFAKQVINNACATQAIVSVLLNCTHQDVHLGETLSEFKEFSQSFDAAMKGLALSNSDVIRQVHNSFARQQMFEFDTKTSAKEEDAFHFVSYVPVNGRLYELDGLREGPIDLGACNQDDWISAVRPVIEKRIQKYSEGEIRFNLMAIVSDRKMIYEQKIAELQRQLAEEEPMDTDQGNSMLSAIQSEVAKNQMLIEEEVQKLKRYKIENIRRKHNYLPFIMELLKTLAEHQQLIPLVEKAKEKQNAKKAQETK
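system = Proteasome-associated human UCH37 deubiquitinase | amount = 0.15 nM proteasome as dispensed | medium = pH 7.4 Tris-HCl (50 mM) with ovalbumin, ATP-MgCl2, DTT | incubation = 30 min preincubation with enzyme, 25 min cleavage at room temperature | detection = AMC fluorescence 355/460 nm | read-out basis = percent inhibition | controls = no-proteasome and no-compound wells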
MEKK3 PB1 HTS: modulators of MEKK3-MEK5 PB1 binding, primary screen, biochemical, wildtype MEKK3, multiplex bead flow cytometry, Alexa488-MEK5; bead-based flow cytometry, Alexa488-MEK5 binding to MEKK3; actives lie on both sides; 0 = blocked by unlabeled MEK5, 100 = vehicle; Mitogen-activated protein kinase kinase kinase 3 (Homo sapiens), Q99759; hit rate 1.4% among 290,000; binding response (% of control), % at 10 µM;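 active = binding response more than 3 SD above or below the average of its plate-row segment, actives on both sides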;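 note: Alexa488 bead fluorescence after subtracting the streptavidin-only scavenger bead signal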
Rce1 inh: yeast Rce1p protease inhibitors, primary screen, biochemical, fluorescence, cell-free homogeneous; calls only; hit rate 0.27% among 290,000; yeast membranes, quenched prenylated peptide cleavage fluorescence; CAAX prenyl protease 2 (Saccharomyces cerevisiae (strain ATCC 204508 / S288c)), Q03530;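 active = fall in fluorescence gain of 50% or more versus controls, with final raw signal at or below 3038400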
Target sequence (Q03530 whole entry, looked up): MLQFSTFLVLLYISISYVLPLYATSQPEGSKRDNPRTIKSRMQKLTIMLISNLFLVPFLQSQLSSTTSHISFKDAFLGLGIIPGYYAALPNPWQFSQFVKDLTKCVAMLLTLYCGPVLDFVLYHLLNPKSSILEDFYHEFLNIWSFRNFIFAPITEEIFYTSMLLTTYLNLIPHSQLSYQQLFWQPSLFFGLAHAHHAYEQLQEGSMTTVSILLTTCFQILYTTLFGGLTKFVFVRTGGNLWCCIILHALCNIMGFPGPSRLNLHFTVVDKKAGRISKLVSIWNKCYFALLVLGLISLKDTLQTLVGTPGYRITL
MEKK2wt confirm: modulators of MEK5 binding to wildtype MEKK2, confirmation, biochemical, single concentration, multiplex bead flow cytometry; binding response (% of control), % at 10 µM; Alexa488-MEK5 binding to MEKK2 WT; actives lie on both sides; shares compounds with MEKK3 PB1 HTS; hit rate 2.4% among 5,900; in the data active = binding response below about 16% or above about 210%; inactive = in between
MEKK2mut confirm: mutant MEKK2 PB1-MEK5 binding signal retest – biochemical, single concentration, multiplex bead flow cytometry, confirmation. hit rate 2% among 5,900. shares compounds with MEKK3 PB1 HTS. AID 1893, 2009. percent response, % at 10 µM. Alexa488-MEK5 binding to MEKK2 mutant; in the data active = percent response mostly above about 71%, no sharp cut-off; inactive = mostly below about 38%;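 note: higher means compound restores mutant binding toward wildtype level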
MEKK3 confirm: MEKK3 wild-type PB1 binding to MEK5, inhibitors, confirmation, biochemical, bead multiplex flow cytometry, single concentration, wildtype | shares compounds with MEKK3 PB1 HTS | Alexa488-MEK5 binding to MEKK3; active compounds read low | hit rate 1.8% among 5,900 | AID 1894, 2009 | binding response (% of control), % at 10 µM;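 active = binding response below 72% of control, or above a set upper limit, though filed actives all read lower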;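 note: lower values mean stronger disruption of MEK5 binding to MEKK3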
Hits are given with their value; i = inactive; nt = no result given; [ ] = another dose, or the depositor's remark.

SMILES | MEKK2wt PB1 HTS | MEKK2mut PB1 HTS | T cell modulator | UCH37 inh | MEKK3 PB1 HTS | Rce1 inh | MEKK2wt confirm | MEKK2mut confirm | MEKK3 confirm
NC(=O)CSc1nnc(-c2ccccc2Br)n1-c1cccc(C(F)(F)F)c1 | i | i | i | i | 139 | i | i | i | i
O=C(c1ccccc1)c1c2c(cc3sc4ccccc4[n+]13)-c1cccc3cccc-2c13 | 60[inhibitor] | i | i | i | i | nt | i | i | i
Cc1cc[n+](C(C)C(=O)c2ccc(Cl)cc2)cc1 (stereo not given) | i | i | i | i | i | i | nt | nt | nt
O=C(NN=C1CCCc2ccccc21)c1ccc([N+](=O)[O-])cc1Cl | nt | nt | nt | i | nt | nt | nt | nt | nt
COc1cccc(/C=N/NC(=O)CCc2n[nH]c(=O)[nH]c2=O)c1O | i | i | i | nt | 128.0 | i | i | i | i
Cc1ccc(N(CC(=O)NN=Cc2cc(C)n(-c3ccccc3)c2C)S(C)(=O)=O)c(C)c1 | nt | nt | nt | i | nt | nt | nt | nt | nt
COc1cccc(-c2nnc(-c3ccc(C(F)(F)F)cc3)o2)c1 | i | i | i | i | i | i | nt | nt | nt
O=C(c1ccccc1)c1nnc(-c2ccccc2F)o1 | -1.0[inhibitor] | i | i | i | 0.0[inhibitor] | nt | i | i | i
CCn1c(SCC(=O)NNC(=O)c2ccccc2)nnc1-c1ccco1 | i | i | i | i | 73[inhibitor] | i | i | i | i
COc1cc(C=NNC2=NS(=O)(=O)c3ccccc32)ccc1OC(C)=O | nt | nt | nt | i | nt | nt | nt | nt | nt
O=C(/C=C/c1ccco1)Nc1cccc2cccnc12 | i | i | i | i | 62.0[inhibitor] | i | i | i | i
O=C(NS(=O)(=O)Oc1ccc(F)c(Cl)c1)OC[C@@H]1CCCN2CCCCC12 (stereo not given in full) | i | i | i | i | i | i | nt | nt | nt
CN(C)CCN(C(=O)c1ccc(C(=O)c2ccccc2)cc1)c1nc2cc3c(cc2s1)OCCO3 | i | i | i | i | i | i | nt | nt | nt
O=C(NCc1nc(-c2ccc(C(F)(F)F)cc2)no1)Nc1cc(Cl)cc(Cl)c1 | 179.0 | 52.0 | i | i | 136.0 | i | i | i | i
COc1ccc(C=NNC(=O)c2ccncc2)cc1CN1CCOCC1 | nt | nt | nt | i | nt | nt | nt | nt | nt
COc1ccc([N+](=O)[O-])cc1N(CC(=O)NC1CCCCC1)S(C)(=O)=O | i | i | i | i | i | i | nt | nt | nt
COc1cc(C(C)=NN2CCN(Cc3ccc(C)cc3)CC2)ccc1O | nt | nt | nt | i | nt | nt | nt | nt | nt
Cc1nnc(C)n1N=Cc1cccs1 | nt | nt | nt | i | nt | nt | nt | nt | nt
O=C(COC(=O)C1CCCCC1)Nc1ccc(N2CCCCC2)cc1 | 150 | 47 | i | i | i | i | i | i | i
CN(Cc1ccccc1)CC(O)COc1ccc(CNCCc2ccncc2)cc1 (stereo not given) | i | i | i | i | i | i | nt | nt | nt
N/C(Cc1ccc([N+](=O)[O-])cc1)=N\OC(=O)Cc1ccc(Cl)cc1 | i | i | i | nt | 71[inhibitor] | i | i | i | i
Cc1ccc(-n2[nH]c(C)c(C=NCc3ccncc3)c2=O)cc1 | i | i | i | i | 130.0 | i | i | i | i
Cc1nn(Cc2cccc(C(=O)Nn3cc([N+](=O)[O-])cn3)c2)c(C)c1[N+](=O)[O-] | i | i | i | i | 128.0 | i | i | i | i
CCOc1ccc(Cl)cc1C=NO | nt | nt | nt | i | nt | nt | nt | nt | nt
Cc1cc2c(=O)n(Cc3ccco3)c(SCC(=O)N3CCCc4ccccc43)nc2s1 | i | i | i | i | i | i | nt | nt | nt
SMILES | MEKK2wt PB1 HTS | MEKK2mut PB1 HTS | T cell modulator | UCH37 inh | MEKK3 PB1 HTS | Rce1 inh | MEKK2wt confirm | MEKK2mut confirm | MEKK3 confirm
O=C(OCCN=C1NS(=O)(=O)c2ccccc21)c1ccccc1 | i | i | i | i | 122 | i | i | i | i
Cc1cc(C)n(CCc2nc(-c3ccc(F)cc3)cs2)n1 | i | i | i | i | i | i | nt | nt | nt
O=C1c2ccccc2C(=O)c2c1ccc1c(=O)n(C3CCCCC3)[nH]c21 | i | i | i | i | i | i | nt | nt | nt
O=C(NC(NC(=S)Nc1ccc(Cl)cc1Cl)C(Cl)(Cl)Cl)c1cccc([N+](=O)[O-])c1 (stereo not given) | 145 | i | i | i | 141 | i | i | i | i
Cc1[nH]c2ccccc2c1/C=N/Nc1ccccc1[N+](=O)[O-] | i | i | i | nt | 67.0[inhibitor] | i | i | i | i
O=C(O)c1ccc(NN=Cc2cccc(C(F)(F)F)c2)cc1 | nt | nt | nt | i | nt | nt | nt | nt | nt
N#Cc1c(-c2ccc3c(c2)OCO3)csc1N | i | i | i | i | 123 | i | i | i | i
N#CCCN1CCN(Cn2c3ccccc3c3ccccc32)CC1 | i | i | i | i | i | i | nt | nt | nt
O=C(O)c1cccc(NC(=S)N/N=C/c2ccccn2)c1 | i | i | i | nt | 159 | i | i | i | i
O=C(N/N=C/c1cccnc1)c1cccs1 | i | i | i | nt | 130 | i | i | i | i
COc1ccc(/C=C/C(=O)Oc2ccc(/C=N/NC(=O)c3ccccc3)cc2)cc1OC | i | i | i | nt | 138 | i | i | i | i
Cc1ccc([N+](=O)[O-])cc1N(CC(=O)NC1CCCC1)S(C)(=O)=O | i | i | i | i | 73.0[inhibitor] | i | i | i | i
Cc1nc(N=C(N)N)nc2ccccc12 | i | i | i | i | 75[inhibitor] | i | i | i | i
CC(=O)Nc1ccc(S(=O)(=O)N(Cc2ccccc2)C(C)C)cc1 | 1.0[inhibitor] | i | i | i | 1.0[inhibitor] | i | i | i | i
CCc1cc[n+](CC(=O)Nc2ccc(Cl)cc2Cl)cc1 | 4.0[inhibitor] | i | i | i | 3.0[inhibitor] | i | i | i | i
CC(=NOCc1ccc(C#N)cc1)c1cc2ccccc2o1 | nt | nt | nt | i | nt | nt | nt | nt | nt
ON=C1CCCCC1c1ccccn1 (stereo not given) | nt | nt | nt | i | nt | nt | nt | nt | nt
COCCNC(=O)c1onc(CSc2cccc(OC)c2)c1C(=O)O | i | i | i | i | i | i | nt | nt | nt
COc1ccc(C(OCC(O)CNCCc2ccc(S(N)(=O)=O)cc2)c2ccc(OC)cc2)cc1 (stereo not given) | i | i | i | i | i | i | nt | nt | nt
CCCOc1ccc(C(=O)NCCC(=O)NCCCC(=O)O)cc1 | i | i | i | i | 130 | i | i | i | i

High-throughput results deposited in PubChem BioAssay by several laboratories.
